KCNK9 inh: inhibitors of human KCNK9 two-pore domain potassium channel | HEK293 KCNK9, FluxOR thallium flux fluorescence; hits give low values | B-score at 10 µM | 310,000 compounds, 1.2% hits | AID 488922;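 active means ratio B-score over 3 SD below the library mean, with starting fluorescence within 5 SD of its mean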;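 further: negative B-score means less thallium flux so channel inhibition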
Kir21 inh: inhibitors of mouse Kir2.1 inward-rectifier potassium channel. 310,000 compounds, 0.85% hits. B-score at 10 µM. P35561. HEK293-Kir2.1, FluxOR thallium flux fluorescence; hits give low values;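 active means fluorescence ratio B-score at or below minus 3 SD of library scores, with starting-brightness B-score within 2 SD, cut at about -4.2 in these data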;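 further: channel flux triggered by added potassium and thallium sulfate stimulus; B-score of peak minus minimum fluorescence over baseline after thallium stimulus; more negative B-score means stronger Kir2.1 block with less thallium influx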
hERG protect: compounds protecting human hERG from proarrhythmic drug block. activation (rescue from dofetilide block), less the hit threshold, % at 10 µM. 310,000 compounds, 0.51% hits. AID 1511. CHO-hERG, FluxOR thallium flux, dofetilide IC70 present. Q12809;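 active means activation above the mean of controls blocked by dofetilide plus 5 SD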;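 further: thallium influx through hERG after potassium depolarization seen as dye fluorescence rise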
KCNQ1 inh: inhibitors of human KCNQ1 potassium channel. CHO-K1 KCNQ1, FluxOR thallium flux fluorescence; hits give high values. B-score at 10 µM. 310,000 compounds, 1.3% hits;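 active means compounds whose thallium flux B-score, printed positive for inhibition, exceeds three library SD while starting fluorescence stays within three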;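 further: channel opened by potassium depolarization with thallium stimulus after 20 min compound exposure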
KCNQ1 pot: human KCNQ1 channel potentiation or activation; P51787; CHO-K1 KCNQ1, thallium flux FluxOR fluorescence; hits give high values; B-score at 10 µM; 310,000 compounds, 0.35% hits; AID 2648;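 active means fluorescence ratio B-score, a plate-corrected score, at least three library SD, with initial intensity B-score within 5 SD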
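Test system: CHO-K1 cells stably expressing KCNQ1 / Medium: assay buffer / Also added: depolarizing K+/Tl+ stimulus, K2SO4 and Tl2SO4 each 12.5 mM in 5x stock / Incubation: 90 min dye loading and 20 min compound exposure, both at room temperature / Signal: thallium influx via FluxOR fluorescence, kinetic imaging / Evaluation: B score of baseline-normalized fluorescence ratio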
KCNK3 inh: human KCNK3 channel inhibition, primary screen; 340,000 compounds, 0.84% hits; CHO-KCNK3 thallium flux, FluxOR fluorescence; hits give low values; B-score at 10 µM;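 active means B-score under library mean minus 4 SD, starting fluorescence ratio at most library mean plus 5 SD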;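 further: more negative B-score means stronger inhibition of thallium flux through KCNK3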
KCNK9 block conf: human KCNK9 inhibitor confirmation; inhibition, % at 10 µM; 4,900 compounds, 43% hits; shares compounds with KCNK9 inh; HEK293 KCNK9 cells, FluxOR thallium flux fluorescence;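 active means thallium signal inhibited by more than 5 SD of the compound-free buffer control wells, on both duplicate plates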;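 further: 0% = assay buffer control wells without compound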
Kir21 sel: tests whether KCNK9 modulators also affect mouse Kir2.1. AID 492993. 4,900 compounds, 4% hits. Kir2.1 cells, FluxOR thallium flux fluorescence. shares compounds with KCNK9 inh. inhibition, % at 10 µM;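 active means thallium signal drop more than 5 SD beyond the mean of the no-compound control wells, seen in both duplicate plates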;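 further: signal is fluorescence rise after thallium addition divided by baseline fluorescence; plate controls were assay buffer only for no effect and full block by chlorpromazine control for full effect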
KCNK9 uninduced: second check of KCNK9 modulator effects in non-induced HEK293 cells | inhibition, % at 10 µM | FluxOR thallium flux | AID 492997 | 4,900 compounds, 40% hits | shares compounds with KCNK9 inh;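 active means thallium signal drop beyond 5 SD of the untreated control mean, on both duplicate plates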;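 further: plate controls were buffer only IC0 wells for no effect and SID17386958 at its maximal inhibitory level for full effect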
* marks the source's active call; other numbers are inactive results; i = inactive; x = no result given. Shown are actives, neighbours in structure and some others; about 3.7% of the full set was active somewhere.

SMILES	KCNK9 inh	Kir21 inh	hERG protect	KCNQ1 inh	KCNQ1 pot	KCNK3 inh	KCNK9 block conf	Kir21 sel	KCNK9 uninduced
CC(=O)c1cn(CCOc2ccccc2C)c2ccccc12	i	-1	-8	i	i	i	x	x	x
CCCC(=NCCc1c(C)[nH]c2ccccc12)C1=C(O)CC(c2ccccc2)CC1=O (centres undefined)	i	-1.6	-8	i	i	i	i	i	i
Cc1ccc(CN(C)C(=O)c2cc(COc3ccc(F)cc3Cl)on2)o1	i	-0.94	1	i	i	i	x	x	x
COc1ccc(-c2csc(NC(=O)C3COc4ccccc4O3)n2)cc1OC (centres undefined)	-16*	0.01	-16	i	i	-10*	64%*	i	i
COc1cc(/C=C2\C(=N)N3N=C(S(C)(=O)=O)SC3=NC2=O)cc(OC)c1OCCOc1cccc(C)c1	i	1.7	-34	i	i	i	i	i	i
C[C@H](NC(=O)c1ccccc1)C(=O)OCC(=O)Nc1sccc1C(N)=O	x	x	x	x	x	i	x	x	x
CN(CCCC1CCCC1)C(=O)c1cc(COc2c(F)cccc2F)on1	i	-0.73	-8	i	i	i	i	i	22%*
Cc1ccc(C)c(NC(=S)N(CCN(C)C)C(C)c2ccccn2)c1 (centres undefined)	i	2.1	-6	i	i	i	x	x	x
CN1C[C@@H]2[C@@H]3C(=O)N(Cc4ccccc4)C(=O)[C@@H]3[C@](C)(C1=O)N2C(=O)c1ccc(Cl)cc1	x	x	x	x	x	i	x	x	x
CC1CN(C(=O)COc2ccc3ccccc3c2)CC(C)O1 (centres undefined)	x	x	x	x	x	i	x	x	x
CCOC(=O)c1c(NC(=O)C(=O)N/N=C/c2ccc(O)c(OC)c2)sc2c1CCCCC2	-8.5*	-0.68	-15	i	i	i	56%*	i	30%*
COc1cc(/C=C2/SC(=S)N(c3c(C)n(C)n(-c4ccccc4)c3=O)C2=O)ccc1O	i	-0.14	-6	i	i	i	x	x	x
CCc1nnc(NS(=O)(=O)c2ccc(N/C=C(\C=O)c3nc4cc(Cl)ccc4o3)cc2)s1	i	0	-15	i	i	i	i	i	i
Cc1ccc(N=Cc2cc(Cc3ccccc3Cl)cc([N+](=O)[O-])c2O)c(O)c1	-8.8*	1.9	-11	i	i	i	i	i	65%*
O=C(CC1C(=O)Nc2ccccc2N1CC(=O)N1CCCC1)Nc1ccc(Br)cc1 (centres undefined)	x	x	x	x	x	i	x	x	x
COc1ccc(OC)c(S(=O)(=O)N2CCC(C(=O)Nc3cc(C)ccc3C)CC2)c1	-10*	-0.85	-2	i	i	i	i	i	i
Cc1cc(C)c(C(=O)C2OC(=O)C(C)(C)C(=O)C2(C)C)c(C)c1 (centres undefined)	i	0.34	-11	i	i	i	i	i	i
O=C(NCC1CCCO1)c1csc(Nc2cccc3ccccc23)n1 (centres undefined)	-9.2*	2.3	-7	i	i	i	42%*	i	i
O=C(CC(Cc1ccccc1)c1ccco1)NC1CCCCC1 (centres undefined)	i	-2.7	-7	i	i	i	x	x	x
N#CC1(NC(=O)COC(=O)C2CCN(S(=O)(=O)c3ccc4c(c3)OCCO4)CC2)CCCCC1	x	x	x	x	x	i	x	x	x
O=C(NC1CCCN(Cc2ccc(Cl)cc2)C1)c1ccoc1 (centres undefined)	i	1.1	-7	i	i	i	x	x	x
C=CCn1c(SCC2CCCCO2)nc2sc(CC)cc2c1=O (centres undefined)	i	0.28	-10	i	i	i	i	i	34%*
CCCCC(CC)COC1(c2ccccc2)OC(=O)c2ccccc21 (centres undefined)	-18*	-0.12	-6	i	i	i	76%*	i	50%*
CCCOc1ccccc1C(=O)N1CCNC(=O)C1CC(=O)OC(C)C (centres undefined)	i	1.5	-5	i	i	i	x	x	x
Cc1ccc2nc(NCC(=O)NN)nc(-c3ccccc3)c2c1	i	1.4	-5	i	i	i	i	i	i
SMILES	KCNK9 inh	Kir21 inh	hERG protect	KCNQ1 inh	KCNQ1 pot	KCNK3 inh	KCNK9 block conf	Kir21 sel	KCNK9 uninduced
O=C1c2ccccc2[C@@H]2C[C@@H](O)[C@H](Nc3cccc(Cl)n3)CCN12	x	x	x	x	x	i	x	x	x
CC1(C)C(=O)Nc2ccccc2N1C(=O)COc1cccnc1[N+](=O)[O-]	i	0.02	-11	i	i	i	x	x	x
Cc1cc(=O)c2cc(Br)ccc2n1CC(=O)NCc1ccccc1	-9.7*	-1.6	-7	i	i	i	i	i	33%*
CC(=O)Nc1ccc([N+](=O)[O-])cn1	-8.4*	-0.24	-5	i	i	i	i	i	i
NC(N)=N/N=C/c1ccccc1	i	-1.5	-9	i	i	i	x	x	x
CC(=O)c1ccc(C(=O)N2CCCC(C(=O)c3ccc(Cl)cc3)C2)s1 (centres undefined)	i	-0.75	-1	i	i	i	i	i	i
CCc1ccc(CNC(=O)C2CCCN(S(=O)(=O)N3CC(C)CC(C)C3)C2)cc1 (centres undefined)	-8.2*	0.8	-7	i	i	i	38%*	i	i
COc1ccccc1/C=C/CN1CCCC(CO)(Cc2cccc(Cl)c2)C1 (centres undefined)	i	0	-19	i	i	i	i	i	i
CSc1ccccc1NC(=S)Nc1cccc(C(F)(F)F)c1	i	-0.51	-12	i	i	i	x	x	x
COc1ccccc1N=Nc1nc(-c2ccccc2)c(-c2ccccc2)[nH]1	i	-0.12	-28	i	i	i	x	x	x
Cc1cccc(NC(=O)c2ccc3c(c2)C(=O)N(c2ccccc2C)C3=O)n1	i	1.6	-6	i	i	i	x	x	x
CC(C)N(C(=O)c1nn(C)c2c1CSc1ccccc1-2)C1CCCCC1	-10*	0.69	-2	8*	i	i	34%*	i	i
O=C(O)CCSCC(=O)Nc1c(C(=O)C2CC2)oc2ccccc12	i	-0.62	-8	i	i	i	x	x	x
Cc1ccc(SCc2cc(=O)[nH]c(Nc3nc(C)c4ccccc4n3)n2)cc1	i	-0.67	-6	i	i	i	i	i	i

Screens: PubChem BioAssay, Johns Hopkins Ion Channel Center
